Screening data deposited in PubChem BioAssay by several laboratories.
GSK3 alpha inh: blocks human GSK-3 alpha kinase. 320,000 tested, 0.1% active. P49840. inhibition, % at 10 µM. ADP-Glo luminescence, 60 min. AID 2650;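 active = more than half of replicates show inhibition above 20%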;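 also: GST-tagged GSK-3 alpha with peptide substrate and 25 µM ATP; 0% = DMSO neutral wells and 100% = GW8510 positive control wells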
STK33 kinase inh: inhibitors of human STK33 kinase; purified STK33, MBP phosphorylation, ADP-Glo luminescence; inhibition, % at 10 µM; Q9BYT3; 320,000 tested, 0.073% active; AID 2661;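 active = inhibition at or above 25%, using the most active replicate where run in duplicate; inactive = inhibition below 25%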
Target sequence (Q9BYT3 whole entry, looked up): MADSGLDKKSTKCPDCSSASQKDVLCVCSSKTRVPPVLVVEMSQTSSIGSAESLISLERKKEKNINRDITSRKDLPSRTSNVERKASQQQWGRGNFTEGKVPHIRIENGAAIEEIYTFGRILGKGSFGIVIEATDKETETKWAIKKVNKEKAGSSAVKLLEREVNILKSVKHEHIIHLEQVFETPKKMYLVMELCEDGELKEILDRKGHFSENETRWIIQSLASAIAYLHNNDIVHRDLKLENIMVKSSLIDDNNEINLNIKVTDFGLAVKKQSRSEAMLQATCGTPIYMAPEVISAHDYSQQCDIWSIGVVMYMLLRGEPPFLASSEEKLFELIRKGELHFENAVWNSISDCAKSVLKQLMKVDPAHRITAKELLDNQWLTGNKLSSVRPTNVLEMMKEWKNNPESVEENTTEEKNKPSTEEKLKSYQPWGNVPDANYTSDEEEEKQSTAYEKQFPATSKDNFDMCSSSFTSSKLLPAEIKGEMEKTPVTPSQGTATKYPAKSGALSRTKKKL
GSK3B inh: inhibitors of human GSK3beta kinase; P49841; GST-GSK3beta kinase, ADP-Glo luminescence, 60 min; stronger effect = lower value; activity score (negative = inhibition), % at 10 µM; 300,000 tested, 0.038% active; AID 2097;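 active = more than half of replicate wells score below -50%, meaning over 50% inhibition versus plate controls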;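 also: 0% = median DMSO wells and -100% = median GW8510 positive control wells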
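Assay system: GST-fused GSK3beta enzyme, cell-free / Medium: Tris pH 7.5 buffer with MgCl2, DTT, BSA, heparin / Also added: peptide substrate plus 25 µM ATP (final) / Compound: 10 µM single point / Timing: kinase reaction with compound 60 min at room temperature / Detection: ADP-Glo luminescence / Benchmarks: DMSO neutral wells and GW8510 at 20 µM as positive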
Hep lipid drop: hepatic lipid droplet formation modulation; AML12 mouse hepatocytes, oleate lipid droplets, BODIPY imaging; inhibition, % at 6.5 µM; 240,000 tested, 0.4% active;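 active = lipid droplet intensity inhibited by at least 50%, with more than 500 cells counted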
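Assay system: AML12 mouse liver cells | Compound dosing: One dose, 6.5 µM compound | Read-out basis: Droplet intensity reduction, % inhibition | Measured by: Fluorescence imaging, 20x objective, two fields per well | Schedule: Overnight treatment with compound plus oleate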
Rce1 inh: blocks yeast Ras-converting enzyme | Q03530 | yeast membranes, quenched prenylated peptide cleavage fluorescence | calls only | 290,000 tested, 0.27% active | AID 2563;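 active = fall in fluorescence gain of 50% or more versus controls, with final raw signal at or below 3038400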;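 also: plate controls were neutral control wells for no effect and wells lacking membranes for full effect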
HSV augment: HSV replication enhancement; HSV replication augmentation in cells, fold increase; AID 1956; 220,000 tested, 0.005% active; maximum fold increase; in the data active = maximum fold increase above about 1.5; tested in PC3 cells
An asterisk follows results filed as active; i = inactive; ? = inconclusive; . = not tested or not shown; + = active, no number. This is a sample that favours compounds with a hit; in the whole collection about 0.7% have one here.

SMILES	GSK3 alpha inh	STK33 kinase inh	GSK3B inh	Hep lipid drop	Rce1 inh	HSV augment
Cc1ccc2c(=O)n3c(nc2c1)C(CC(C)C)NC(=O)c1ccc(Cl)cc1-3 (stereo unspecified)	-2	-3	.	.	.	.
COc1ccc(NC(=O)C2CCCN2C(=O)NC2CCCCC2)cc1 (stereo unspecified)	-3	1	3	10	i	.
Oc1ccc(Nc2nc(-c3ccccc3O)nc3ccccc23)cc1	-3	49*	0	4	i	.
O=C(COC(=O)c1cc[n+]([O-])cc1)Nc1ccc(SC(F)F)cc1	1	-1	1	-23	i	i
Cc1oc2ccc(O)c(CN(C)C)c2c1C(=O)c1ccccc1	9	2	2	4	.	i
Cc1cc(C=C2C(=O)c3ccccc3C2=O)c(C)n1-c1ccc(C(=O)O)cc1	2	32*	0	-2	i	i
Cc1c(NC(=O)Nc2ccc(C#N)cc2)c(=O)n(-c2ccccc2)n1C	0	-1	-2	5	i	.
O=C(Nc1ccc(N2CCOCC2)c(Cl)c1)c1cc2ccccc2o1	1	0	6	17	+	i
Nc1ccc(Cc2ccc(N)c(C(=O)O)c2)cc1C(=O)O	0	-2	3	28	+	i
O=C(NC1CCCCC1)C(c1ccco1)N(C(=O)c1csnn1)c1cccc(Cl)c1 (stereo unspecified)	3	-1	1	-26	i	.
C=CCn1c(SCc2ccc(C#N)cc2)nnc1-c1ccc(C)cc1	3	0	0	.	+	i
Cc1[nH]n(-c2ccccc2)c(=O)c1N=Nc1ccccc1C(=O)N1CCOCC1	-2	-1	-4	.	i	i
N#Cc1ccc(C(=O)NNC(=O)c2cccc(S(=O)(=O)N3CCOCC3)c2)cc1	-2	0	.	.	.	.
O=C(COC(=O)c1ccccc1Cc1ccccc1)NC1CCS(=O)(=O)C1 (stereo unspecified)	8	4	3	1	+	.
CC1=C(C(=O)OC(C)C)C(c2cccs2)n2ncnc2N1 (stereo unspecified)	23	1	2	.	i	i
Cn1c(CCN2CCN(c3ccccn3)CC2)nc2cc(NS(=O)(=O)c3ccc(Cl)cc3)ccc21	-2	1	3	-21	i	.
O=C(O)c1ccc(N2CCCS2(=O)=O)cc1	0	0	.	-6	.	.
COc1ccc(C(=O)c2sc(Nc3ccccc3)nc2N)cc1	28	2	-1	-5	i	.
CN(Cc1c(C(=O)N/N=C/c2ccc(O)cc2)nnn1-c1nonc1N)c1ccccc1	75*	6	2	12	i	.
CC1=C(C(=O)OCc2ccccc2)C(c2ccc(-c3ccccc3)cc2)NC(=O)N1CCCC(=O)O (stereo unspecified)	0	1	-2	.	+	i
CC(C)CC(NC(=O)C(COC(C)(C)C)NC(=O)C(Cc1ccc(O)cc1)NC(=O)C(CO)NC(=O)C(Cc1c[nH]c2ccccc12)NC(=O)C(Cc1cnc[nH]1)NC(=O)C1CCC(=O)N1)C(=O)N[C@@H](CCCN=C(N)N)C(=O)N1CCCC1C(=O)NNC(N)=O (stereo partly specified)	.	.	.	.	.	i
COCCn1cnc2c(c1=O)c1nc3ccccc3nc1n2/N=C/c1ccco1	3	4	1	23	i	i
CC1(C)CC(NC(=O)C(Cl)(Cl)Cl)CC(C)(C)N1	3	-2	-1	-2	i	.
Cc1cc(N2CCOCC2)n2nc(C)c(-c3ccccc3)c2n1	0	2	.	.	.	i
COc1ccccc1N=c1oc2cc(O)ccc2cc1C(N)=O	61*	37*	2	.	?	i
SMILES	GSK3 alpha inh	STK33 kinase inh	GSK3B inh	Hep lipid drop	Rce1 inh	HSV augment
COc1ccc(C(=O)c2sc(Nc3ccccc3)nc2N)cc1OC	90*	3	1	8	i	.
CN=C(NC#N)SCC(=O)c1ccc(Cl)cc1Cl	77*	3	-71*	.	i	i
O=C(Nc1sccc1C(=O)N1CCOCC1)c1cccnc1	54*	-1	-31	-2	i	i
Cc1ccc(N=Nc2ccc(O)c3ncccc23)cc1	1	-1	-2	-17	i	i
CN1C(=O)c2ccccc2N(C)C1c1ccccc1Cl (stereo unspecified)	-2	-1	1	-9	+	i
Cc1cccc(S(=O)(=O)Nc2cccc3c2C(=O)c2ccccc2-3)c1	-2	-1	-2	4	i	4.1*
Nc1nc(Nc2ccccc2)sc1C(=O)c1ccccc1	92*	12	-71*	5	i	i
Cc1cn(C2OC(CC(=O)Oc3ccccc3)C(O)C2O)c(=O)[nH]c1=O (stereo unspecified)	52*	0	-25	.	i	.
COc1ccc(C(=O)c2sc(Nc3ccccc3F)nc2N)cc1	56*	3	-19	.	i	.
O=C(NC(C(=O)N/N=C/c1cccnc1)c1n[nH]c(=O)c2ccccc12)c1ccccc1 (stereo unspecified)	-1	1	2	0	i	i
O=C(/C=C\N1CCOCC1)c1ccc(Br)cc1	-2	0	-7	-4	i	.
COc1cc(/C=C2\SC(=Nc3ccccc3)N(CCc3c[nH]c4ccccc34)C2=O)ccc1OC(C)C(=O)O (stereo unspecified)	2	-1	3	9	i	i
CCOC(=O)c1c(NC(=O)c2cccc(N3C(=O)CCC3=O)c2)sc(C)c1C	-2	0	4	.	+	i
CC1CCN(Cc2c(C(=O)N/N=C/c3cccc(C(F)(F)F)c3)nnn2-c2nonc2N)CC1	-1	-2	-1	-40	+	.
COc1cc(/C=N/n2c(-c3ccccc3)n[nH]c2=S)cc(OC)c1O	-1	1	1	8	i	i
CCC(C)(C)NC(=O)C(c1ccc(OC)cc1)N(C(=O)CCC(=O)Nc1cc(C)on1)c1cccc(OC)c1 (stereo unspecified)	-2	0	-3	-40	i	.
Cc1ccc(N2C(=O)NC(C(F)(F)F)(C(F)(F)F)C3=C2CC(C)(C)CC3=O)cc1	1	1	-1	-2	i	i
CCCCn1c(SCC(=O)Nc2ccc3c(c2)OCCO3)nnc1C(CC)N(C)C (stereo unspecified)	-2	0	.	.	.	.
COc1ccc(CN2CCN(c3ccc(F)cc3)CC2)c(OC)c1OC	-1	-1	-1	-25	i	i
C=CCNc1oc(/C=C/c2ccccc2)nc1C#N	0	-3	-2	.	+	i
O=C(O)c1ccc(N/N=C/c2ccc(-c3ccccc3Cl)o2)cc1	5	6	-1	9	+	i
Nc1nc(NCc2ccc(Cl)cc2)nc(NCCO)c1[N+](=O)[O-]	13	-2	-1	2	.	i
CSc1cccc(NC(=O)C2CCCN(S(=O)(=O)c3cccs3)C2)c1 (stereo unspecified)	-2	0	.	-1	.	.
c1coc(-c2ccnc3ncnn23)c1	-2	-1	2	-4	+	i
O=C(Nc1ccccc1F)C(=Cc1sc(N2CCOCC2)nc1-c1ccccc1)C(=O)Nc1ccccc1F	0	0	2	68*	i	?
CC(Sc1ncnc2sc(-c3ccccc3)cc12)C(=O)NCC1CCCO1 (stereo unspecified)	-5	2	-1	.	i	.
Cn1c(N)c(C(=O)CSc2nc(C3CC3)n(-c3ccccc3)n2)c(=O)n(C)c1=O	0	-1	.	.	.	.
